rRNA inh HTS: inhibitors of bacterial rRNA selective over humanized ribosomes | E. coli WT GFP vs humanized-ribosome RFP mutants, fluorescence, 24 h; hits give low values; DMSO median 0, no signal -100 | GFP signal change (wild-type ribosome), % (test concentration not listed) | 350,000 tested, 1.6% active;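 active means significant combined selectivity score with lowered wild-type GFP, culture density cut under 30%, mutant RFP and density less affected; inactive means any of these conditions unmet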
PglD DTNB: inhibitors of Campylobacter jejuni PglD acetyltransferase; purified PglD enzyme, DTNB colorimetric CoA detection; inhibition, % at 12.5 µM; 360,000 tested, 0.098% active; AID 602405; in the data active means inhibition above about 16%, passing the limit was not always enough; inconclusive means no clear call, values can overlap the other calls
HIV Env fusion: HIV envelope-mediated fusion inhibition; HeLa-JRFL Env/CEM21 cell fusion, luciferase; inhibition, % at 12.3 µM; 360,000 tested, 1.1% active;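 active means mean replicate inhibition score of at least 50 and every replicate individually at or above 50; inconclusive means only one of the two criteria met; inactive means mean below 50 and not all replicates reaching 50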;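 further: 0% = plate neutral controls and 100% = maraviroc near 300 nM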
DENV2 CPE rescue: DENV2-induced cell death inhibition; DENV2-infected cells, cytopathic effect rescue, plate reader; CPE inhibition, % at 9.99 µM; 350,000 tested, 1.7% active; AID 651640; in the data active means CPE inhibition above about 20%, passing the limit was not always enough; inconclusive means no clear call, values can overlap the other calls; tested in BHK-21 cells;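 further: 0% = median of neutral control wells and 100% = median of positive control wells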
FN deposition inh: fibronectin deposition inhibition; inhibition, % at 12.6 µM; 350,000 tested, 0.086% active; AID 743247; AH1F fibroblasts, Alexa488-fibronectin deposition fluorescence, overnight;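 active means mean inhibition across replicates of 30% or more, regardless of how many single replicates reach that level; inconclusive means mean under 30% yet at least half of replicates reach 30%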;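 further: positive control wells lacked labelled fibronectin entirely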
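Test system: AH1F fibroblast monolayer depositing Alexa488-labelled fibronectin into matrix. Input: 10000 cells per well. Technique: fluorescence, ex 485 nm, em 525 nm. Buffer or medium: DMEM plus 2% serum, read in PBS. Timing: 1 h cell adhesion before compound, then overnight fibronectin incubation. Compound: single dose, pinned. Read-out basis: inhibition from reduced deposited-fibronectin fluorescence.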
PGC1a acetyl inh: lowers PGC1a acetylation signal in U2OS cells. 350,000 tested, 0.17% active. AID 651687. AlphaScreen anti-acetyl-lysine; with virally co-expressed GCN5 acetyltransferase. inhibition, % at 15.6 µM;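 active means every replicate shows inhibition of at least 40%; inconclusive means mean inhibition at least 40% but some replicate below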;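 further: 0% = neutral control wells and 100% = positive control wells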
* = called active by the depositor; [ ] = another dose, or the depositor's remark. Shown are actives, neighbours in structure and some others; about 3.5% of the full set was active somewhere.

C[C@@H]1CN([C@H](C)CO)C(=O)c2cc(NC(=O)Nc3ccc(F)cc3)ccc2O[C@@H](C)CCCCO[C@H]1CN(C)Cc1ccc2c(c1)OCO2 was read as rRNA inh HTS -20.8, PglD DTNB -4.6, HIV Env fusion 20.2[16.7 µM], DENV2 CPE rescue -10.3 and PGC1a acetyl inh 3.2.
`COCC(=O)Nc1c(C(=O)Nc2ccc3c(c2)OCCO3)oc2ccccc12` gave rRNA inh HTS -22.8, PglD DTNB -3.0, HIV Env fusion -56.6, DENV2 CPE rescue -1.4, FN deposition inh 7.4 and PGC1a acetyl inh 0.9.
`O=C(CN1C(=O)NC2(CCc3ccccc32)C1=O)Nc1cccc(Cl)c1` (stereo not given) gave rRNA inh HTS -30.4*, PglD DTNB 2.6, HIV Env fusion -222.0, DENV2 CPE rescue -2.0, FN deposition inh 0.9 and PGC1a acetyl inh -2.4.
`C[C@H]1CN([C@@H](C)CO)C(=O)Cc2cc(NC(=O)Cc3ccccc3)ccc2O[C@@H]1CN(C)Cc1ccncc1` gave rRNA inh HTS 3.7, PglD DTNB 1.1, DENV2 CPE rescue 23.0* and PGC1a acetyl inh -3.6.
For COc1ccc(NC(=O)N(C)C[C@H]2OCCCC[C@H](C)Oc3ccc(NC(=O)Nc4ccccc4)cc3C(=O)N([C@@H](C)CO)C[C@H]2C)cc1 the results were rRNA inh HTS 0.3, PglD DTNB -1.9, HIV Env fusion -8.7[16.7 µM], DENV2 CPE rescue 2.3, FN deposition inh 9.5 and PGC1a acetyl inh 8.5.
Screening O=C(N/N=C/c1cccc([N+](=O)[O-])c1O)C(O)(c1ccccc1)c1ccccc1 returned rRNA inh HTS -18.4*, PglD DTNB -8.4, HIV Env fusion 19.6, DENV2 CPE rescue 12.3 and FN deposition inh -0.6.
C[C@@H]1CN([C@@H](C)CO)C(=O)c2cc(NC(=O)Nc3ccc(C(F)(F)F)cc3)ccc2O[C@@H](C)CCCCO[C@H]1CN(C)Cc1ccc2c(c1)OCO2 was read as rRNA inh HTS 1.3, PglD DTNB 1.5, HIV Env fusion 9.7[16.7 µM], DENV2 CPE rescue -27.9, FN deposition inh -1.6 and PGC1a acetyl inh -7.8.
`Cc1cccc(C)c1-n1nnnc1C(c1ccnc2ccccc12)N1CCN(CCN(C)C)CC1` (stereo not given) gave rRNA inh HTS 8.6, HIV Env fusion -30.4, DENV2 CPE rescue 11.9 and FN deposition inh 1.2.
C[C@@H]1CN([C@@H](C)CO)C(=O)c2cccc(NC(=O)c3cnccn3)c2O[C@@H]1CN(C)Cc1ccccc1 was read as rRNA inh HTS 3.1, PglD DTNB -3.0, HIV Env fusion 19.1[16.7 µM] and DENV2 CPE rescue -10.1.
Screening CSC(=NS(=O)(=O)c1ccccc1)NNC(=O)c1c(-c2c(Cl)cccc2Cl)noc1C returned rRNA inh HTS -20.8*, HIV Env fusion -3.5, DENV2 CPE rescue 1.2 and FN deposition inh 5.5.
`O=C(Cc1cccnc1)N[C@H]1CC[C@@H](CCn2cc(Cc3ccccc3)nn2)O[C@H]1CO` gave rRNA inh HTS -0.5, PglD DTNB -0.3, HIV Env fusion -6.0[16.7 µM], DENV2 CPE rescue 88.5* and PGC1a acetyl inh 3.1.
Screening CCOC(=O)N1CCC(n2c(SCC(=O)N3CCC(C)CC3)nc3ccccc3c2=O)CC1 returned PglD DTNB 4.7 and HIV Env fusion 54.4*.
`COc1ccccc1NC(=O)C1CCCN(c2ncnc3c2nc2n3CCCCC2)C1` (stereo not given) gave rRNA inh HTS -33.3*, PglD DTNB -5.2, HIV Env fusion 4.5, DENV2 CPE rescue 1.3, FN deposition inh -4.0 and PGC1a acetyl inh -8.3.
O=C(C[C@H]1CC[C@@H](NS(=O)(=O)c2ccccc2)[C@@H](CO)O1)N1CCC(Cc2ccccc2)CC1 was read as rRNA inh HTS -10.1, DENV2 CPE rescue 14.1, FN deposition inh -12.1 and PGC1a acetyl inh -0.4.
`C[C@H]1CN([C@@H](C)CO)S(=O)(=O)c2ccc(C#CCN(C)C)cc2O[C@@H]1CN(C)C(=O)C1CCC1` gave rRNA inh HTS -0.2, PglD DTNB -2.3, HIV Env fusion -30.2[16.7 µM], DENV2 CPE rescue 27.4* and PGC1a acetyl inh 7.9.
CO[C@@H](CN(C)Cc1cc(F)ccc1F)[C@H](C)CN([C@@H](C)CO)S(=O)(=O)c1ccc(F)cc1 was read as rRNA inh HTS 1.7, PglD DTNB -0.5, HIV Env fusion 14.6[16.7 µM], DENV2 CPE rescue 2.8, FN deposition inh -14.0 and PGC1a acetyl inh 2.1.
`CN1CCN(C(=O)C[C@H]2CC[C@H]3[C@@H](COC[C@@H](O)CN3Cc3cccc(Cl)c3)O2)CC1` gave rRNA inh HTS 0.2, PglD DTNB -1.0, DENV2 CPE rescue -6.0, FN deposition inh -5.3 and PGC1a acetyl inh -18.4.
`CO[C@H]1CN(C)C(=O)c2ccc(NC(=O)Nc3ccc(Cl)cc3)cc2OC[C@H](C)N(C)C[C@H]1C` gave rRNA inh HTS 0.9, PglD DTNB -0.8, HIV Env fusion 10.9[16.7 µM], DENV2 CPE rescue 27.5* and FN deposition inh 6.4.
For C[C@@H]1CN([C@@H](C)CO)C(=O)c2cc(NC(=O)CCN3CCOCC3)ccc2O[C@H]1CN(C)S(C)(=O)=O the results were rRNA inh HTS 4.2, PglD DTNB 0.7, HIV Env fusion -2.2[16.7 µM], DENV2 CPE rescue -14.9 and PGC1a acetyl inh 27.3.
CN(C)C(=O)c1cccc(-c2ccc3c(c2)[C@@H]2[C@@H](CCN2S(=O)(=O)c2cn(C)cn2)[C@H](CO)N3)c1 was read as rRNA inh HTS 4.7, PglD DTNB 1.2, DENV2 CPE rescue 4.2, FN deposition inh -20.6 and PGC1a acetyl inh -1.0.
`C[C@@H]1CN([C@@H](C)CO)C(=O)c2cc(NC(=O)c3ccncc3)ccc2O[C@@H]1CN(C)S(=O)(=O)c1ccc(F)cc1` gave rRNA inh HTS -2.6, PglD DTNB 0.3, HIV Env fusion -7.2[16.7 µM], DENV2 CPE rescue -0.4, FN deposition inh 5.6 and PGC1a acetyl inh 3.4.
`O=C(NC1CCCCC1)N[C@@H]1C=C[C@H](CC(=O)N2CCOCC2)O[C@H]1CO` gave rRNA inh HTS 1.1, PglD DTNB 0.1, DENV2 CPE rescue -7.3 and PGC1a acetyl inh -3.3.
Screening COc1cc(/C=N/Nc2ncnc3sc4c(c23)CCC4)ccc1O returned rRNA inh HTS -20.0*, PglD DTNB 0.2, HIV Env fusion 29.4, DENV2 CPE rescue 0.8, FN deposition inh 4.8 and PGC1a acetyl inh 5.1.
Screening C[C@H]1CCCCO[C@@H](CN(C)Cc2ccc(C(F)(F)F)cc2)[C@@H](C)CN([C@@H](C)CO)C(=O)c2cc(NS(C)(=O)=O)ccc2O1 returned rRNA inh HTS 5.6, PglD DTNB -0.2, HIV Env fusion 55.3*[16.7 µM], DENV2 CPE rescue 18.0 and PGC1a acetyl inh -2.2.
For COC(=O)C1=C(C)N(Cc2ccccc2)C(=S)N[C@H]1c1ccc(Br)cc1 the results were rRNA inh HTS -13.7, PglD DTNB 4.7, HIV Env fusion 66.7*, DENV2 CPE rescue inconclusive, FN deposition inh -0.3 and PGC1a acetyl inh -14.4.
Cc1ccc(NC(=O)CNC(=O)c2ccc(OC(F)F)cc2)cc1S(=O)(=O)N1CCCCCC1 was read as rRNA inh HTS -23.0*, PglD DTNB 5.6, DENV2 CPE rescue 8.9 and FN deposition inh 3.3.

Screening results (PubChem)
